KCNK9 inh: inhibitors of human KCNK9 two-pore domain potassium channel | Q9NPC2 | HEK293 KCNK9, FluxOR thallium flux fluorescence; hits give low values | B-score at 10 µM | 310,000 compounds, 1.2% hits | AID 488922;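 active = ratio B-score over 3 SD below the library mean, with starting fluorescence within 5 SD of its mean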;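 note: negative B-score means less thallium flux so channel inhibition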
hERG protect: shields human hERG channel from block by proarrhythmic agents; 310,000 compounds, 0.51% hits; activation (rescue from dofetilide block), less the hit threshold, % at 10 µM; Q12809; CHO-hERG, FluxOR thallium flux, dofetilide IC70 present; AID 1511;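 active = activation above the mean of controls blocked by dofetilide plus 5 SD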;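 note: thallium influx through hERG after potassium depolarization seen as dye fluorescence rise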
KCNQ1 pot: human KCNQ1 channel potentiation or activation; CHO-K1 KCNQ1, thallium flux FluxOR fluorescence; hits give high values; 310,000 compounds, 0.35% hits; B-score at 10 µM; P51787;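 active = fluorescence ratio B-score, a plate-corrected score, at least three library SD, with initial intensity B-score within 5 SD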
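Assay system: CHO-K1 cells stably expressing KCNQ1; Medium: assay buffer with matched DMSO; Also added: K+/Tl+ depolarizing stimulus; Dosing: single dose; Timing: dye 90 min, compound 20 min, room temperature; Measured by: kinetic FluxOR thallium fluorescence, 10-s 1-Hz baseline, 110-s post-stimulus read; Read-out: peak-minus-minimum fluorescence over initial fluorescence, negative-control normalized, B-scored.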
KCNQ1 inh: inhibitors of human KCNQ1 potassium channel; B-score at 10 µM; 310,000 compounds, 1.3% hits; CHO-K1 KCNQ1, FluxOR thallium flux fluorescence; hits give high values;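 active = compounds whose thallium flux B-score, printed positive for inhibition, exceeds three library SD while starting fluorescence stays within three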;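 note: channel opened by potassium depolarization with thallium stimulus after 20 min compound exposure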
KCNK3 block: human KCNK3 channel inhibition, primary screen; B-score at 10 µM; CHO-KCNK3 thallium flux, FluxOR fluorescence; hits give low values; 340,000 compounds, 0.84% hits;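 active = B-score under library mean minus 4 SD, starting fluorescence ratio at most library mean plus 5 SD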;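 note: more negative B-score means stronger inhibition of thallium flux through KCNK3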
Kir21 block: Kir2.1 (mouse) channel inhibition; HEK293-Kir2.1, FluxOR thallium flux fluorescence; hits give low values; B-score at 10 µM; 310,000 compounds, 0.85% hits; AID 1672;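 active = fluorescence ratio B-score at or below minus 3 SD of library scores, with starting-brightness B-score within 2 SD, cut at about -4.2 in these data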;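 note: channel flux triggered by added potassium and thallium sulfate stimulus; B-score of peak minus minimum fluorescence over baseline after thallium stimulus; more negative B-score means stronger Kir2.1 block with less thallium influx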
Target sequence (P35561 whole entry, looked up): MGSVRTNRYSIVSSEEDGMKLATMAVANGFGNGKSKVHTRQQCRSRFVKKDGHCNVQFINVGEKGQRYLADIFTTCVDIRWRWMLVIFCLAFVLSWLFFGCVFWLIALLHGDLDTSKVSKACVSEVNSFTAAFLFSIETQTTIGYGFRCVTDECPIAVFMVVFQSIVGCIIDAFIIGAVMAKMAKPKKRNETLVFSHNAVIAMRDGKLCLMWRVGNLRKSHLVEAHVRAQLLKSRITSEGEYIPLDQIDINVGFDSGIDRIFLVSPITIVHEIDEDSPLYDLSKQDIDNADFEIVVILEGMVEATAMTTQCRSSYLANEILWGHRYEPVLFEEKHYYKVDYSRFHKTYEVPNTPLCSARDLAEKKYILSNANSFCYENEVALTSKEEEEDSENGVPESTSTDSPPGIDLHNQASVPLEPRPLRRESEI
Numbers stand for hits; n = inactive; x = no result shown. Rows were chosen to be rich in hits. Some 3.7% of all compounds tested hit in one or more screens of this group.

SMILES	KCNK9 inh	hERG protect	KCNQ1 pot	KCNQ1 inh	KCNK3 block	Kir21 block
CCN(CC)c1ccc(CNc2nc3ccccc3n2CCN2CCCCC2)cc1	n	n	n	7	n	n
CN(C1CCCCC1)S(=O)(=O)c1cccc2nsnc12	n	n	n	n	n	-5.11
C=CCn1c(=O)c2ccc(C(=O)NCc3ccccc3)cc2n(Cc2ccc(C)cc2)c1=O	n	n	n	n	n	n
CCOc1ccccc1C=NNC(=O)C1CC1	x	x	x	x	n	x
Cc1ncc(CO)c(/C=N/NC(=S)Nc2ccc(Cl)c(Cl)c2)c1O	n	n	n	11	n	n
Cc1cccc(-n2cc(CN3CCN(c4ccccn4)CC3)c(-c3cccc(F)c3)n2)c1	n	n	n	n	n	n
CCCSc1nc(C)cc(C)c1S(C)(=O)=O	n	n	n	n	n	n
O=C(N/N=C/C(Br)=C/c1ccccc1)c1ccccc1[N+](=O)[O-]	-6.9	n	n	n	n	n
CCN(CC(=O)Nc1cc(S(=O)(=O)N2CCOCC2)ccc1Cl)Cc1ccccc1	x	x	x	x	n	x
CN(C(=O)COc1cc(=O)n(C)c2ccccc12)c1cccc(Cl)c1	n	n	n	n	n	n
Cn1c(=S)[nH]c2scc(-c3cccs3)c2c1=O	n	58	66	n	n	n
CCN(c1cccc(C)c1)S(=O)(=O)c1cc2c3c(c1)CCC(=O)N3CCC2	n	n	n	n	n	-5.8
CC(C)c1ccc(S(=O)(=O)N2CCC(C(=O)N3CCC3)CC2)cc1	n	n	n	n	n	n
Cc1occc1C(=O)/C(C#N)=C/c1ccc(O)c(Br)c1	n	n	n	11	n	n
CCCNS(=O)(=O)c1cc(Cl)ccc1OC	n	n	n	n	n	n
COc1cc(C2NC(=O)NC(C)=C2C(C)=O)ccc1O (centres undefined)	n	n	n	n	n	n
COc1ccc(C(=O)NC(=S)N2CCC(C)CC2)cc1Br	n	15.2	27	n	n	n
COc1ccc(C(C)=O)cc1CSc1nnc(Nc2ccc(C)cc2C)s1	n	n	n	n	n	n
Cn1c2ccccc2c(=O)c2c(=O)n(-c3ccc(F)cc3)c(-c3cccs3)nc21	n	n	n	n	n	n
CCC(=O)NCCCCCCNC(=O)CC	n	6.9	n	n	n	n
COc1ccccc1NC(=O)C(C)OC(=O)COc1cccc2c1OC(C)(C)C2 (centres undefined)	n	n	n	n	n	-4.61
Cc1ccc(S(=O)(=O)Nc2ccccc2C(O)c2ccccc2)cc1 (centres undefined)	n	n	n	n	n	-5
CCN=C1S/C(=C\c2ccc(O)c(OCC)c2)C(=O)N1CC	n	n	n	n	n	-5.7
CCOC(=O)C1CCC(CN(Cc2ccccc2C)S(=O)(=O)c2ccc([N+](=O)[O-])cc2)CC1 (centres undefined)	n	n	n	n	n	n
CN(C)c1ccc(/C=C2\N=C(C(C)(C)C)OC2=O)cc1	n	n	n	n	n	n
SMILES	KCNK9 inh	hERG protect	KCNQ1 pot	KCNQ1 inh	KCNK3 block	Kir21 block
CC(C)c1ccc(N2C(=NC(=O)C3CC3)SC3CS(=O)(=O)CC32)cc1 (centres undefined)	n	n	n	n	n	n
N#CC1(CCCN2CCCCC2)c2ccccc2CCc2ccccc21	n	n	n	n	n	-5.61
Cc1cccc(CN2C(=O)/C(=C\c3ccc(C(=O)NCCN4CCOCC4)cc3)Sc3ccccc32)c1	n	n	n	8	n	n
C/C(=C/C(=O)Nc1cccc(F)c1)N1CCCC1	n	n	n	n	n	n
COc1ccc(CC(=O)NCC(=O)NC(Cc2ccccc2)C(=O)O)cc1 (centres undefined)	n	n	n	n	n	n
CC[C@]12c3[nH]c4ccccc4c3CCN1C(=O)C(CC(=O)NCCCn1ccnc1)C[C@@H]2C(=O)N1CCN(C(=O)c2ccco2)CC1 (some centres undefined)	x	x	x	x	n	x
CCN1CCN(CCNC(=O)c2ccc3c(c2)N(Cc2ccc(F)cc2)C(=O)/C(=C/c2ccccc2)S3)CC1	n	n	n	10	n	n
CCOc1ccc(CCNC(=O)c2ccc(CS(=O)Cc3ccccc3Cl)o2)cc1 (centres undefined)	n	n	n	n	n	-4.3
O=C(/C=C/c1ccccc1F)c1cccc([N+](=O)[O-])c1	n	n	n	n	n	-5.48
O=S(=O)(NCCSc1ccc(Cl)cc1)c1ccc2c(c1)OCCO2	n	n	n	n	n	-5.38
Cc1c(NC(=O)C(C)OC(=O)c2ccc(Br)o2)c(=O)n(-c2ccccc2)n1C (centres undefined)	n	n	n	n	n	n
CCCC1=NN(C(=O)C(=O)Nc2ccc(Br)cc2)C(O)(C(F)(F)F)C1 (centres undefined)	n	n	n	n	n	n
Cc1ccc(-n2nc(C)cc2Nc2ncc(Cl)cc2Cl)cc1	n	n	n	n	n	n
CCOc1cc(N2CCOCC2)c(OCC)cc1NC(=O)CN1C(=O)C2CC=CCC2C1=O (centres undefined)	n	7.2	n	n	n	n
Clc1ccccc1CSc1nnc(-c2cccnc2)n1Cc1ccco1	n	n	n	n	n	-4.4
S=c1[nH]c2cc(Cl)ccc2s1	n	55	74	n	n	n
CC(C)CCNC(=O)Cn1c(=O)oc2cc(S(=O)(=O)N3CCc4ccccc43)ccc21	-9.2	n	n	n	n	n
O=C(NNS(=O)(=O)c1ccc(Br)cc1)c1ccccc1-n1cccc1	n	n	n	n	n	n
COc1cc(/C=C2/CC/C(=C/c3ccc(O)c(OC)c3)C2=O)ccc1O	-7.4	n	n	n	-9.1	n
CCOC(=O)C1CCCN(C(=O)C(C)(C)Oc2ccc(Cl)cc2)C1 (centres undefined)	n	n	n	n	n	-5
Cc1ccc([N+](=O)[O-])cc1N=Nc1c(-c2ccc([N+](=O)[O-])cc2)[nH]n(C(N)=S)c1=O	n	n	n	7	n	n
CCOc1ccc(Cc2c(Cl)nc(SC)nc2N(C)C)cc1	-7.6	n	n	n	n	n
Cc1ccc(-c2csc(=S)[nH]2)cc1	n	97	94	n	n	n
O=C1CNC(=S)N1C(CO)c1ccccc1 (centres undefined)	n	n	n	n	n	n
O=C(NCCCN1CCOCC1)C(=O)NCC1OCCCN1S(=O)(=O)c1cc(F)ccc1F (centres undefined)	n	n	n	n	n	n
SMILES	KCNK9 inh	hERG protect	KCNQ1 pot	KCNQ1 inh	KCNK3 block	Kir21 block
OCc1ncccc1O	n	n	n	n	n	n
CCN(c1ccc(F)cc1)S(=O)(=O)c1cccc2nsnc12	n	n	n	n	n	-5.49
O=C(Nc1ccc(F)cc1)NC1CCCCCCC1	n	n	n	n	n	n
CCc1ccccc1NC(=S)N1CCN(c2cccc(OC)c2)CC1	n	n	n	n	n	n
NS(=O)(=O)c1ccc(NC(=O)c2cc(Cl)sc2Cl)cc1	n	n	n	n	n	n
O=C1C(c2ccccc2)C(c2ccccc2)NC(c2ccccc2)C1c1ccccc1 (centres undefined)	n	n	n	n	n	n
CCC1=C/C(=C/c2sc3ccccc3[n+]2CC)CC(C)(C)C1	n	n	n	n	n	n
Fc1ccc(C(CCNCc2ccccn2)c2ccc(Cl)cc2)cc1 (centres undefined)	n	n	n	n	n	-6.44
